Screening results: PubChem, several laboratories
An excerpt weighted towards active compounds, which were near 1.7% of everything screened.
HTR2A ag = mouse Htr2a agonists via beta-arrestin recruitment, primary screen, cell-based, luminescence | CHO-K1 mHTR2A beta-arrestin complementation; percent of 30 µM serotonin response | 360,000 tested, 0.66% active | 5-hydroxytryptamine receptor 2A (Mus musculus), P35363 | activation, % at 7.6 µM | AID 624169, 2012;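 active means activation above a run cutoff, the mean activation of all tested compounds plus 3 SD, cut at about 14% in these data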;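 further: 0% = plate median of compound wells and 100% = 30 µM serotonin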
PP5 primary = PP5 phosphatase inhibitors, primary screen, biochemical, fluorescence; Serine/threonine-protein phosphatase 5 (Homo sapiens), P53041; AID 1987, 2009; inhibition, % at 6.7 µM; purified PP5c, OMFP substrate fluorescence; 320,000 tested, 0.18% active;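 active means inhibition above the campaign's mean inhibition across all tested compounds plus 3 SD, cut at about 9.5% in these data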;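 further: 0% = DMSO only and 100% = 100 µM cantharidin control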
GASC-1 inh = inhibitors of GASC-1 histone demethylase, primary screen, biochemical, fluorescence, DELFIA europium | Lysine-specific demethylase 4C (Homo sapiens), Q9H3R0 | GST-JMJD2C(1-420) H3K9me3 demethylation | inhibition, % at 2.35 µM | 330,000 tested, 0.069% active | AID 2099, 2009;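 active means more than half of a compound's replicate wells show inhibition beyond 50%, single wells judged on their own value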;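 further: signal counts dimethyl H3K9 product captured on neutravidin plate; 0% = median of DMSO wells and 100% = 0.3 times that DMSO median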
T cell modulator = modulators of CD8 T cell-vesicle binding, primary screen, mouse 2C CD8+ T cells, flow cytometry. 330,000 tested, 0.068% active. response (vesicle binding), % at 7 µM. 2C CD8+ T cell-vesicle binding; active compounds read low;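 active means response, share of CD8 T cells binding vesicles, and their 90th percentile fluorescence all below set limits, cut at about 80% in these data, passing the limit was not always enough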;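 further: values below 100% mean blocked vesicle binding to the CD8+ T cells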
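Test system: purified 2C TCR transgenic mouse naive CD8+ T cells. Probe or stimulus: QL9-peptide-loaded Drosophila micro-vesicles bearing Ld, ICAM-1 and B7-1. Incubation: binding step 1.5 h, 37 °C, antibody labelling 20 min, ice. Measured by: flow cytometry of vesicle-bound cells.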
PP1 inh = PP1-alpha phosphatase inhibitors, primary screen, counter-screen for PP5 inhibitor project, biochemical, fluorescence, OMFP substrate, single point; Serine/threonine-protein phosphatase PP1-alpha catalytic subunit (Homo sapiens), P62136; purified PP1alpha; inhibition, % at 6.7 µM; 320,000 tested, 0.9% active; AID 2235, 2010;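 active means inhibition above the mean inhibition of all tested compounds plus 3 SD, computed separately for each screening campaign, cut at about 15% in these data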
Target sequence (P62136 whole entry, looked up): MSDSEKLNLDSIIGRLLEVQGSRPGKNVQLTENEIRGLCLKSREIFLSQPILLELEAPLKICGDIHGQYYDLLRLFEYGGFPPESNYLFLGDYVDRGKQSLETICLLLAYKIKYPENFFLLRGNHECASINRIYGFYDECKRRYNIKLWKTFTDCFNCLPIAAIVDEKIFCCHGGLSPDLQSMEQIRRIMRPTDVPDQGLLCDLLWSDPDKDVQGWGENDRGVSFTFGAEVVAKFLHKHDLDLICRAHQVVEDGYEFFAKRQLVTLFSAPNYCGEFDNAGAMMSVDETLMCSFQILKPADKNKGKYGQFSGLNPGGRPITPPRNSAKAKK
MOR ag counter = OPRM1 agonists via beta-arrestin recruitment, confirmation, counter-screen for mouse HTR2A agonist project, cell-based, luminescence, single concentration; shares compounds with HTR2A ag; U2OS OPRM1 beta-arrestin PathHunter; DMSO 0%, DAMGO 9.3 µM 100%; AID 624380, 2012; activation, % at 9.3 µM; 2,300 tested, 5.3% active;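 active means mean activation above the mean of DMSO-only wells plus 3 SD, cut at about 0.5% in these data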
m5-HT2A ag conf = mouse HTR2A agonists, beta-arrestin recruitment, confirmation, cell-based, luminescence, CHO-K1 PathHunter, triplicate. 2,300 tested, 19% active. activation, % at 7.6 µM. shares compounds with HTR2A ag. DMSO 0%, 30 µM serotonin 100%;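 active means mean activation across triplicates above the hit threshold derived in the original primary screen, cut at about 15% in these data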
* = called active by the depositor; i = inactive; nt = no result shown; ! = repeats disagree.

SMILES	HTR2A ag	PP5 primary	GASC-1 inh	T cell modulator	PP1 inh	MOR ag counter	m5-HT2A ag conf
CCc1ccc2c(c1)C(=O)C(=O)N2CCS(=O)(=O)c1ccccc1	21*	0	7	361	2	-1	2
Cc1ccc2oc(=O)c(/C=C(\O)c3cccs3)nc2c1	-3	4	14	417	-1	nt	nt
COc1cccc(CN2CCN(c3ncccn3)CC2)c1	36*	3	-3	164	-1	0	113*
CCN(CC)C(=O)c1c(-c2ccccc2)oc2ccc(OC)cc12	15*	4	1	188	2	0	-4
CC(=O)N1CCOc2ccc(S(=O)(=O)NC[C@H]3O[C@@H](n4cnc5c(N)ncnc54)[C@H](O)[C@@H]3O)cc21	-1	nt	nt	nt	nt	nt	nt
NC(=O)c1cc(S(=O)(=O)N2CCN(c3cccc(Cl)c3)CC2)cs1	15*	-1	3	107	-3	0	-4
Cc1ccc(NC(=O)CCCc2nc3ccccc3c(=O)[nH]2)c(Cl)c1	3	1	0	993	-1	nt	nt
CCC(c1nnnn1-c1ccc2c(c1)OCCO2)N1CCN(C/C=C/c2ccccc2)CC1 (configuration not stated)	20*	nt	nt	nt	nt	-1	62*
CCCCNC(=O)C1(C)CCCCN1C(=O)c1ccc2c(c1)CCO2 (configuration not stated)	18*	nt	nt	nt	nt	0	1
Cc1cccc(N2CCN(C(=O)Cc3ccc(-n4c(=O)[nH]c5ccsc5c4=O)cc3)CC2)c1C	-2	1	-9	218	3	nt	nt
CCCC(C)NC(=O)COC(=O)c1cc(Br)c(Br)s1 (configuration not stated)	0	-2	-7	i	5	nt	nt
Cc1ccc(-n2nc3c(=O)n(CCCC(=O)NCc4ccco4)nc(C)c3c2C)cc1	12	0	4	405	-3	nt	nt
CSc1nc(C)cc(NC(N)=O)n1	15*	6	6	218	-1	0	0
CC(C)(C)OC(=O)[C@H](Cc1ccccc1)NC(=O)c1nc[nH]c1C(=O)N1CCN(C(=O)OC(C)(C)C)CC1	8	2	5	434	-6	nt	nt
O=C(CC12CC3CC(CC(C3)C1)C2)Nc1c(F)cccc1F	-4	1	26	270	5	nt	nt
COc1ccc(C(=O)Cc2cc(OC)c(OC)cc2C(=O)c2ccccc2F)cc1OC	-1	0	-2	454	-2	nt	nt
NC(=O)c1c(NC(=O)c2ccncc2)sc2c1CCCC2	18*	0	0	190	-7	0	5
COc1ccc(OCC(=O)Nc2ccccc2C(=O)N2CCOCC2)cc1	1	-3	17	i	-3	nt	nt
COc1ccc(OC)c(/C=C/C(=O)OCC(=O)NC2CCCCCCC2)c1	16*	2	nt	387	-3	-1	-6
COc1ccccc1OCCn1ccnc1	16*	6	5	302	1	-1	-6
Cc1cc(-c2csc(N)n2)c(C)n1C	6	2	11	185	12	nt	nt
O=C(NCC1CCCCC1)c1ccc(=O)[nH]c1	2	0	1	150	0	nt	nt
CN1CCc2c(sc3c2c(=O)n(-c2cccc(Cl)c2)c2nncn32)C1	23*	2	5	218	1	0	2
